Experimental data as given in ChEMBL document CHEMBL1158538, “(-)-Menthylamine derivatives as potent and selective antagonists of transient receptor potential melastatin type-8 (TRPM8) channels” (Bioorg Med Chem Lett, 2010).

Assays:
[1] = target: T1, Transient receptor potential cation channel subfamily V member 1 (Homo sapiens, UniProt Q8NER1); experiment: Agonist activity at human TRPV1 receptor expressed in HEK293 cells assessed as intracellular calcium stimulation; assay type: functional, cell-based
Procedure, shortened: (§1)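 Stably transfected HEK-293 lines (human TRPV1 or rat TRPA1) exposed to compound; rise in intracellular Ca2+ recorded. Non-transfected HEK-293 cells served as control. EC50 reported as mean ± SEM, N = 3.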

[2] = target: T2, Transient receptor potential cation channel subfamily M member 8 (Rattus norvegicus, UniProt Q8R455); experiment: Antagonist activity at rat TRMP8 receptor expressed in HEK293 cells assessed as menthol-induced calcium elevation; assay type: functional, cell-based
Procedure, shortened: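 Rat TRPM8-transfected HEK-293 cells were pretreated with compound for 5 min, then challenged with menthol (20 µM). Block of the Ca2+ rise gave IC50 (means ± SEM, N = 3).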

[3] = target: Transient receptor potential cation channel subfamily A member 1 (Rattus norvegicus) (UniProt Q6RI86); experiment: Agonist activity at rat TRPA1 receptor expressed in HEK293 cells assessed as intracellular calcium stimulation relative to isothiocyanate; assay type: functional, cell-based
Procedure, shortened: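 Intracellular Ca2+ rise in HEK-293 cells stably transfected with rat TRPA1, given as percent of the response to allyl isothiocyanate (100 µM). Efficacy under 10% scored not measurable. N = 3, mean ± SEM.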

[4] = target: T1, Transient receptor potential cation channel subfamily V member 1; experiment: Agonist activity at human TRPV1 receptor expressed in HEK293 cells assessed as intracellular calcium stimulation relative to inomycin; assay type: functional, cell-based
Procedure, shortened: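 Ca2+ elevation in HEK-293 cells stably expressing human TRPV1, expressed as percent of the ionomycin ([…]) response. Not measurable if below 10%. Mean ± SEM, N = 3.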

[5] = target: T2, Transient receptor potential cation channel subfamily M member 8; experiment: Antagonist activity at rat TRMP8 receptor expressed in HEK293 cells assessed as icilin-induced calcium elevation; assay type: functional, cell-based
Procedure, shortened: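 HEK-293 cells stably expressing rat TRPM8 received compound 5 min before icilin (0.25 µM). Inhibition of the intracellular Ca2+ elevation was measured. IC50 given as mean ± SEM of N = 3.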

[6] = target: Transient receptor potential cation channel subfamily A member 1 (Rattus norvegicus, UniProt Q6RI86); experiment: Agonist activity at rat TRPA1 receptor expressed in HEK293 cells assessed as intracellular calcium stimulation; assay type: functional, cell-based; procedure, shortened: as §1
DU-145 = experiment: Induction of apoptosis in human DU145 cells assessed as caspase 3/7 release at 1 uM; assay type: functional
Procedure, shortened: (§2)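 Prostate carcinoma cells (LNCaP, high TRPM8; DU-145, negligible TRPM8) were treated at 1 µM. Apoptosis was read as caspase 3/7 release in arbitrary units. Anti-FAS antibody plus camptothecin served as reference. Means ± SD, N = 3 experiments.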

LNCaP = experiment: Induction of apoptosis in human LNCAP cells assessed as caspase 3/7 release at 1 uM; assay type: functional; procedure, shortened: as §2

T1 sequence (Q8NER1 whole entry): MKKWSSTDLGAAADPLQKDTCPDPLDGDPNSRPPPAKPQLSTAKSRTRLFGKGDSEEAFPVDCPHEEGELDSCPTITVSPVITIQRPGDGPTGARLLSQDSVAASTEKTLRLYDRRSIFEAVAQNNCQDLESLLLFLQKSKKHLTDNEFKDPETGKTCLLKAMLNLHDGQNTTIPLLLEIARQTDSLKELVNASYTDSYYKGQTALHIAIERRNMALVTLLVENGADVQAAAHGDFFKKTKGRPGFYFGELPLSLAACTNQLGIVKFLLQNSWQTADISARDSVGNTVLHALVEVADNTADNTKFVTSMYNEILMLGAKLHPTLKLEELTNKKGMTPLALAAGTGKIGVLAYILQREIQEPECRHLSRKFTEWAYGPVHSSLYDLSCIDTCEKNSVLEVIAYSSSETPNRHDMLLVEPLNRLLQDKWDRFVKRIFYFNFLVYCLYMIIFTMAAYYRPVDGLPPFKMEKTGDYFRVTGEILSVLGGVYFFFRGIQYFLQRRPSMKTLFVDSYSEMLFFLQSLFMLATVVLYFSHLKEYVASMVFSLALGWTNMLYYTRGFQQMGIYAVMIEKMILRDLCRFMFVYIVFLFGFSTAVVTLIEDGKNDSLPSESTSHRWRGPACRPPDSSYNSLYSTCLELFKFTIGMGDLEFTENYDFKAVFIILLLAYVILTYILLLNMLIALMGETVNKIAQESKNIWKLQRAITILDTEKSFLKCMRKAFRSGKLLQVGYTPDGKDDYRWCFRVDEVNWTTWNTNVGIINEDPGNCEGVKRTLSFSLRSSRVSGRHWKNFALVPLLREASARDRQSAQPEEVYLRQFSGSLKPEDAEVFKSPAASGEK
Transient receptor potential cation channel subfamily A member 1, sequence (Q6RI86 whole entry): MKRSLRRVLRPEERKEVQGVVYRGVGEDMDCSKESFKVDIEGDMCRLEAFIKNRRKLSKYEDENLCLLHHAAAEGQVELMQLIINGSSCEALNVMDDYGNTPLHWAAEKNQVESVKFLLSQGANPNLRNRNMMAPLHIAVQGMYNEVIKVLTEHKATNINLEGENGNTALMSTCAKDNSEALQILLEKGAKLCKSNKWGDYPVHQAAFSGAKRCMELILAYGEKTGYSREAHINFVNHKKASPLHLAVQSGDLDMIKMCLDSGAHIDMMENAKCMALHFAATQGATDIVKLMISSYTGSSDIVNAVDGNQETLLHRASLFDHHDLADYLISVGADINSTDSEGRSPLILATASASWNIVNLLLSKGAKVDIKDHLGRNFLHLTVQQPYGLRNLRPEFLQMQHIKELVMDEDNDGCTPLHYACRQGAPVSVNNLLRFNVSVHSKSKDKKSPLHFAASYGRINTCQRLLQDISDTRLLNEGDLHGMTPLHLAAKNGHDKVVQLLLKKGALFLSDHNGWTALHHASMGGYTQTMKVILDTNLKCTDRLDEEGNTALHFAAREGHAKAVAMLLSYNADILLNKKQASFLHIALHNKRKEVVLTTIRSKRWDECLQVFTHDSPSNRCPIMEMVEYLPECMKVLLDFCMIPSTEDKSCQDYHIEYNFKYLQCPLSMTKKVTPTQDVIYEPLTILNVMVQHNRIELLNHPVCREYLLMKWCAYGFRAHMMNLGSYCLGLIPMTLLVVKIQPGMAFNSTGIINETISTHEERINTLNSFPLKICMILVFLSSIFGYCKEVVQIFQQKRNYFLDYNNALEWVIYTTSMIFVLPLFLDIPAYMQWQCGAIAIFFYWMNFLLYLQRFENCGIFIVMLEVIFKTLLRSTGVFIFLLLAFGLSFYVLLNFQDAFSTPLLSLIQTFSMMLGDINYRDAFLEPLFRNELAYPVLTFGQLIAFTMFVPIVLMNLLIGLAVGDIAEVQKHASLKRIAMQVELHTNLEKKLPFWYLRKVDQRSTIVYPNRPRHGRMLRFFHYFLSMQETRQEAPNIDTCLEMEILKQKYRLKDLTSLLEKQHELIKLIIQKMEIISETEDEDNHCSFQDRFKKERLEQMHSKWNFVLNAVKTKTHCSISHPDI
Transient receptor potential cation channel subfamily A member 1 (Rattus norvegicus), sequence (Q6RI86 whole entry): as above
T2 sequence (Q8R455 whole entry): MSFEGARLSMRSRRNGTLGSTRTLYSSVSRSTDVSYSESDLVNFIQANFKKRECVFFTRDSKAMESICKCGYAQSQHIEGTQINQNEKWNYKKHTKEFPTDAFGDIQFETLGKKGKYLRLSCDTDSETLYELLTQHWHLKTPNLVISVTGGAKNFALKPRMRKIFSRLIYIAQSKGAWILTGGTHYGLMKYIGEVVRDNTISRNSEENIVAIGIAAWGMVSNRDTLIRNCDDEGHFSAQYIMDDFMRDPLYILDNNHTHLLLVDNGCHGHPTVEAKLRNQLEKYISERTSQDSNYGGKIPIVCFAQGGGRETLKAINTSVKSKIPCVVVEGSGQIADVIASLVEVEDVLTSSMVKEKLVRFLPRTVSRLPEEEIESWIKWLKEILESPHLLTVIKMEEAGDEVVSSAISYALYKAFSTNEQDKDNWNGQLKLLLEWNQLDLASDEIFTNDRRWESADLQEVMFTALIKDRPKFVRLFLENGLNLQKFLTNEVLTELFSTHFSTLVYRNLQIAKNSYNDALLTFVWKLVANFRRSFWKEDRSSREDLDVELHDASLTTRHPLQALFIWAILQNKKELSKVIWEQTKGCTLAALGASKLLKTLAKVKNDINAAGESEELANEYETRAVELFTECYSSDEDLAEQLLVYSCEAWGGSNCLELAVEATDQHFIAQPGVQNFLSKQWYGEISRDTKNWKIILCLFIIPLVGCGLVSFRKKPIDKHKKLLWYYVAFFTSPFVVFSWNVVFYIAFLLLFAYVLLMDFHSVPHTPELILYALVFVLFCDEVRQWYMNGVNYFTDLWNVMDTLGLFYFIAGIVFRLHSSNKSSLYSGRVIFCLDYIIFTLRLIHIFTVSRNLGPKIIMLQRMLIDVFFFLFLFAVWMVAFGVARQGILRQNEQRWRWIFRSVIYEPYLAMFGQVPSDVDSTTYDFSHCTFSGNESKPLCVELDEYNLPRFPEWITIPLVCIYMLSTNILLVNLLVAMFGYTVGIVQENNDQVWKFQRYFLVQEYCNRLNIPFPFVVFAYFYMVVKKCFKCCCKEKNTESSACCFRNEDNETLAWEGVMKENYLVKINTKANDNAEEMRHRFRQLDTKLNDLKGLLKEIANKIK

Compound | EC50 [1] [µM] | IC50 [2] [µM] | Efficacy [3] [%] | Efficacy [4] [%] | IC50 [5] [µM] | EC50 [6] [µM] | Activity (DU-145) [a.u.] | Activity (LNCaP) [a.u.]
CC(C)[C@@H]1CC[C@@H](C)C[C@H]1NC(=O)c1ccc(Cl)cc1 | 4.1 | 0.7 | 223 | 53.8 | 1.6 | 40.2 |  | 
CC(C)[C@@H]1CC[C@@H](C)C[C@H]1NC(=O)CCCCCCc1ccccc1 |  | 0.4 | 42.8 | 8 | 0.4 | 0.4 |  | 
CC(C)[C@@H]1CC[C@@H](C)C[C@H]1NC(=O)Oc1cccc(C(F)(F)F)c1 |  | 0.3 | 220 | 7.4 | 0.6 | 13.8 |  | 
Cc1ccc(OC(=O)N[C@@H]2C[C@H](C)CC[C@H]2C(C)C)cc1 |  | 1.1 | 73.9 | 3.4 | 0.7 | 0.7 |  | 
CC(C)[C@@H]1CC[C@@H](C)C[C@H]1NC(=O)Oc1cccc(-c2ccccc2)c1 | 7.1 | 0.05 | 282 | 50.9 | 1.5 | 31 |  | 
COc1ccc(C(=O)N[C@@H]2C[C@H](C)CC[C@H]2C(C)C)cc1 |  | 12.8 | < 10 | 9.6 | 9.6 |  |  | 
CC(C)[C@@H]1CC[C@@H](C)C[C@H]1NC(=O)CCCCCCCc1ccccc1 |  | 0.4 | 67 | 5.5 | 0.5 | 26.7 |  | 
CC(C)[C@@H]1CC[C@@H](C)C[C@H]1NC(=O)NC12CC3CC(CC(C3)C1)C2 | 1 | > 100 | 159 | 24.4 | > 100 | 11.2 |  | 
CC(C)[C@@H]1CC[C@@H](C)C[C@H]1NC(=O)NCCc1c[nH]c2ccc(O)cc12 | 52.2 | 15.8 | < 10 | 12.7 | 31 |  |  | 
CC(C)[C@@H]1CC[C@@H](C)C[C@H]1NC(=O)Oc1ccc(C(F)(F)F)cc1 |  | 0.2 | 88.9 | 3.3 | 0.7 | 3 |  | 
COc1cc(CNC(=O)N[C@@H]2C[C@H](C)CC[C@H]2C(C)C)ccc1O | 0.23 | 30.5 | < 10 | 63.2 | 19.8 |  |  | 
CC(C)[C@@H]1CC[C@@H](C)C[C@H]1NC(=O)Oc1ccc(-c2ccccc2)cc1 |  | 0.7 | 87.2 | 4.4 | 7.4 | 6.7 |  | 
CC(C)[C@@H]1CC[C@@H](C)C[C@H]1NC(=O)c1ccc(-c2ccccc2)cc1 |  | 0.02 | 34.7 | 7.8 | 0.05 | 4.1 | 9770 | 58576
CC(C)[C@@H]1CC[C@@H](C)C[C@H]1NC(=O)Oc1cccc(C(C)(C)C)c1 | 5.8 | 5.9 | 273 | 16.3 | 3.3 | 36.7 |  | 
COc1ccc(OC(=O)N[C@@H]2C[C@H](C)CC[C@H]2C(C)C)cc1 | 53.8 | 2.2 | 135 | 46.6 | 2.6 | 3.2 |  | 
CC(C)[C@@H]1CC[C@@H](C)C[C@H]1NC(=O)Oc1ccc(C(C)(C)C)cc1 | 18.3 | 0.1 | 76 | 23.8 | 0.08 | 11.7 |  | 
CC(C)[C@@H]1CC[C@@H](C)C[C@H]1NC(=O)Oc1ccc(Cl)cc1 | 42.8 | 0.8 | 181 | 15.1 | 4.1 | 7.1 |  | 
CC(C)[C@@H]1CC[C@@H](C)C[C@H]1NC(=O)Oc1cccc(Cl)c1 | 19.2 | 1.5 | 309 | 22.6 | 0.5 | 30 |  | 
CC(C)[C@@H]1CC[C@@H](C)C[C@H]1NC(=O)c1ccc(C(C)(C)C)cc1 | 0.25 | 97.6 | 138 | 27.4 | 60.8 | 4.9 |  | 
Cc1ccc(C(=O)N[C@@H]2C[C@H](C)CC[C@H]2C(C)C)cc1 |  | 2.2 | < 10 | 5.4 | 2.5 |  |  | 
CCCCCCCC/C=C\CCCCCCCC(=O)N[C@@H]1C[C@H](C)CC[C@H]1C(C)C |  | 60.6 | < 10 | 4.4 | > 100 |  |  | 
CC(C)[C@@H]1CC[C@@H](C)C[C@H]1NC(=O)c1cccc(Cl)c1 | 7.6 | 2.8 | < 10 | 41.9 | 2.1 |  |  | 
